Columns and labels:
CHO = test: Cytotoxicity against CHO cells after 48 hrs by MTT assay; assay type: cell-based; conditions: Cricetulus griseus
Summary of the method: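 CHO cells in RPMI-1640 with 10% fetal calf serum, 25 mM HEPES and gentamicin, grown to 50% confluency before dosing. Dilution series made from a 10 mg/mL DMSO stock, with DMSO-alone controls. After 48 h the medium was replaced with […] for 30 min.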

Plasmodium falciparum = test: Antiplasmodial activity against Plasmodium falciparum 3D7 after 72 by LDH assay; assay type: functional, organism-based
Summary of the method: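 Non-synchronous chloroquine-sensitive P. falciparum culture at 2% hematocrit and 2% parasitemia, in RPMI-10Pf with twofold serial compound dilutions from a 10 mg/mL DMSO stock. Incubated 72 h at 37 °C under 95% N₂, 3% CO₂, 2% O₂. Resuspended samples went into parasite-specific LDH mix, read at 595 nm after 1 h. IC50 by non-linear regression; mean ± standard error of four independent determinations.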

| IC50 (Plasmodium falciparum) | SMILES | IC50 (CHO) |
| --- | --- | --- |
| 89 µM | Fc1c(F)c(F)c(-n2c[n+]3c(n2)CCC3)c(F)c1F | 303 µM |
| 1.4 µM | Brc1ccccc1Cn1cc[n+](Cc2ccccc2Br)c1 |  |
| 17 µM | Fc1ccc(Cn2cc[n+](Cc3ccc(F)cc3)c2)cc1 | 56 µM |
| 3.1 µM | CSc1nn(-c2ccccc2)c(C)[n+]1-c1ccccc1 | 307 µM |
| 0.1 µM | C[n+]1c(-c2ccccc2)nn(CC(=O)CCc2ccccc2)c1-c1ccccc1 | 143 µM |
| 1.05 µM | Brc1cccc(Cn2cc[n+](Cc3cccc(Br)c3)c2)c1 |  |
| 16 µM | c1ccc(Cn2cc[n+](Cc3ccccc3)c2)cc1 |  |
| 0.9 µM | c1ccc(Cn2cc[n+](Cc3ccc4ccccc4c3)c2)cc1 |  |
| 2.6 µM | O=C(Cn1cc[n+](CC(=O)c2ccc(Cl)cc2)c1)c1ccc(Cl)cc1 | 53 µM |
| 5 µM | COc1ccc(Cn2cc[n+](Cc3ccc(OC)cc3)c2)cc1 | 30.6 µM |
| 0.73 µM | Brc1ccc(Cn2cc[n+](Cc3ccc4ccccc4c3)c2)cc1 | 27 µM |
| 73 µM | O=C(Cn1c[n+](Cc2ccccc2)cn1)c1ccccc1 | 261 µM |
| 3.3 µM | Clc1cccc(Cn2cc[n+](Cc3cccc(Cl)c3)c2)c1 |  |
| 7.8 µM | C[n+]1c(-c2ccccc2)nn(Cc2ccccc2)c1-c1ccccc1 | 87 µM |
| 0.5 µM | O=C(Cn1cc[n+](CC(=O)c2ccc(Cc3ccccc3)cc2)c1)c1ccc(Cc2ccccc2)cc1 | 4.3 µM |
| 0.35 µM | Ic1ccc(Cn2cc[n+](Cc3ccc(I)cc3)c2)cc1 | 33 µM |
| 2 µM | Clc1ccccc1Cn1cc[n+](Cc2ccccc2Cl)c1 |  |
| 0.7 µM | Brc1ccc(Cn2cc[n+](Cc3ccc(Br)cc3)c2)cc1 | 172 µM |
| 10.9 µM | O=C(Cn1c[n+](CC(=O)c2ccc(Br)cc2)cn1)c1ccc(Br)cc1 | 20.9 µM |
| 0.9 µM | c1ccc2cc(Cn3cc[n+](Cc4ccc5ccccc5c4)c3)ccc2c1 | 27 µM |
| 3.4 µM | C[n+]1cn(CC(=O)CCc2ccccc2)nc1-c1ccccc1 | 237 µM |
| 69 µM | CSc1nn(-c2ccccc2)c[n+]1-c1ccccc1 | 224 µM |
| 2.9 µM | Brc1ccc(C[n+]2ccn(Cc3ccccc3)c2)cc1 |  |
| 9 µM | Clc1ccc(Cn2cc[n+](Cc3ccc(Cl)cc3)c2)cc1 |  |
| 100 µM | c1ccc(Cn2c[n+](Cc3ccccc3)cn2)cc1 | 74 µM |
| 1.68 µM | C[n+]1c(-c2ccccc2)nn(Cc2ccc(Br)cc2)c1-c1ccccc1 | 33 µM |
| 894 µM | O=C(Cn1cncn1)c1ccccc1 | 334 µM |

| SMILES | IC50 (Plasmodium falciparum) | IC50 (CHO) |
| --- | --- | --- |
| O=[N+]([O-])c1ccc(Cn2cc[n+](Cc3ccc([N+](=O)[O-])cc3)c2)cc1 | 9 µM |  |
| c1nc[nH]n1 [1,2,4-TRIAZOLE] | 2900 µM | 1270 µM |
| c1c[nH]cn1 [IMIDAZOLE] | 368 µM | 3680 µM |
